# Test results: ChEMBL document CHEMBL1671644, “Inhibition of human immunodeficiency virus type 1 infection by the candidate microbicide dapivirine, a nonnucleoside reverse transcriptase inhibitor” (Antimicrob Agents Chemother, 2009)
# Assays:
# [1] = system: Human immunodeficiency virus 1; assay: Antiviral activity against HIV-1 SM034 harboring NNTRI 188L mutant infected in human MT4 cells assessed as inhibition of viral replication relative to HIV-1 3B; format: functional
# How it was run: (§1)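 MT-4 cells (3 x 10^4/well) infected with site-directed mutants or recombinant clinical isolates (200 TCID50/well) with drug, cultured 3 to 5 days. Viability read by MTT colorimetric antivirogram assay. IC50 by nonlinear regression; fold change = IC50 for the test isolate / IC50 for wild-type HIV-1 IIIB tested in parallel (mean or median).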
# [2] = system: Human immunodeficiency virus 1; assay: Antiviral activity against HIV-1 SM007 harboring NNTRI 103N mutant infected in human MT4 cells assessed as inhibition of viral replication relative to HIV-1 3B; format: functional; how it was run: as §1
# [3] = system: Human immunodeficiency virus 1; assay: Antiviral activity against HIV-1 subtype CRF01_AE V029521 infected in human MT4 cells assessed as inhibition of viral replication relative to HIV-1 3B; format: functional
# How it was run: (§2)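 Recombinant clinical HIV-1 isolates (200 TCID50/well) were tested in MT-4 cells (3 x 10^4/well) over 3–5 days, with an MTT viability read-out. IC50 was fitted by nonlinear regression. Fold change is the isolate IC50 divided by the HIV-1IIIB IC50, tested in parallel.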
# [4] = system: Human immunodeficiency virus 1; assay: Antiviral activity against HIV-1 subtype B V022815 infected in human MT4 cells assessed as inhibition of viral replication relative to HIV-1 3B; format: functional; how it was run: as §2
# [5] = system: Human immunodeficiency virus 1; assay: Antiviral activity against HIV-1 subtype B V022811 infected in human MT4 cells assessed as inhibition of viral replication relative to HIV-1 3B; format: functional; how it was run: as §2
# [6] = system: Human immunodeficiency virus 1; assay: Antiviral activity against HIV-1 subtype B V022812 harboring NNRTI V179I mutant infected in human MT4 cells assessed as inhibition of viral replication relative to HIV-1 3B; format: functional; how it was run: as §1
# [7] = system: Human immunodeficiency virus 1; assay: Antiviral activity against HIV-1 subtype O V029524 harboring NNRTI A98G, V179E and Y181C mutant infected in human MT4 cells assessed as inhibition of viral replication relative to HIV-1 3B; format: functional; how it was run: as §1
# [8] = system: Human immunodeficiency virus 1; assay: Antiviral activity against HIV-1 Bal infected in 24 hrs 100 to 1000 nM compound pretreated human ectocervical explant tissue assessed as prolonged inhibition of viral infection post compound removal measured after 6 days post compound removal; format: functional
# How it was run: (§3)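 Ectocervical explants were exposed to drug (0.01–10 µM) for 2 or 24 h at 37°C and washed. They received HIV-1BaL (2 h) on day 0, 2, 4 or 6 after drug removal, with no drug present. Read-outs at 10 days post-exposure: explant p24 ELISA, tissue proviral DNA by qPCR, and p24 in migratory cell–PM-1 cocultures. Three donors (2 h) or two donors (24 h), triplicate.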
# [9] = system: Human immunodeficiency virus 1; assay: Antiviral activity against HIV-1 subtype B V022810 harboring NNRTI A98S andK101R mutant infected in human MT4 cells assessed as inhibition of viral replication relative to HIV-1 3B; format: functional; how it was run: as §1
# [10] = system: Human immunodeficiency virus 1; assay: Antiviral activity against HIV-1 Bal infected in human TZM-bl cells after 24 hrs by luciferase reporter gene assay; format: functional, organism-based; details: Human immunodeficiency virus 1, Bal
# How it was run: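 TZM-bl cells (5 x 10^4/well), cultured overnight, pretreated with drug 1 h, then infected with HIV-1 BaL (200 TCID50/ml). After 24 h, cells washed and lysed and luciferase read. Drug-treated wells compared with untreated controls; IC50 (infection at 50% of drug-free control) by nonlinear regression.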
# [11] = system: Human immunodeficiency virus 1; assay: Antiviral activity against HIV-1 Bal infected in human PM1 cells after 7 days by RT assay; format: functional, organism-based; details: Human immunodeficiency virus 1, Bal, PM1, 168 h
# How it was run: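 PM-1 cells (4 x 10^4/well) were infected with HIV-1BaL or HIV-1RF (200 TCID50/ml) and cultured 7 days with drug. Replication was measured as reverse transcriptase in supernatant versus untreated wells. IC50 was obtained by nonlinear regression.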
# [12] = system: Human immunodeficiency virus 1; assay: Antiviral activity against HIV-1 Bal infected in 24 hrs 100 to 1000 nM compound pretreated human ectocervical explant tissue assessed as prolonged inhibition of viral infection post compound removal measured after 2 days post compound removal; format: functional; how it was run: as §3
# [13] = Cytotoxicity against human TZM-bl cells after 24 hrs by MTT assay; format: cell-based
# How it was run: (§4)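 Uninfected PM-1 or TZM-bl cells were exposed to drug and viability measured by MTT dye reduction as a percentage of untreated controls. CC50 was derived by nonlinear regression.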
# [14] = Cytotoxicity against human MT4 cells after 24 hrs by MTT assay; format: cell-based
# [15] = Toxicity against human Ectocervical tissue explants at 0.0001 to 100 uM after 24 hrs by MTT assay
# How it was run: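 Uninfected ectocervical explants were exposed to drug for 2 or 24 h. Viability was measured by MTT reduction per milligram of tissue relative to unexposed explants, either immediately or after overnight culture. Three or four donors, triplicate.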
# [16] = system: Human immunodeficiency virus 1; assay: Antiviral activity against HIV-1 subtype CRF02_AG V022825 infected in human MT4 cells assessed as inhibition of viral replication relative to HIV-1 3B; format: functional; how it was run: as §1
# [17] = Cytotoxicity against human PM1 cells after 24 hrs by MTT assay; format: cell-based; how it was run: as §4
# [18] = system: Human immunodeficiency virus 1; assay: Antiviral activity against HIV-1 Bal infected in 24 hrs 100 to 1000 nM compound pretreated human ectocervical explant tissue assessed as prolonged inhibition of viral infection post compound removal measured after 4 days post compound removal; format: functional; how it was run: as §3
# [19] = system: Human immunodeficiency virus 1; assay: Antiviral activity against HIV-1 subtype CRF02_AG V022808 infected in human MT4 cells assessed as inhibition of viral replication relative to HIV-1 3B; format: functional; how it was run: as §1
# [20] = system: Human immunodeficiency virus 1; assay: Antiviral activity against HIV-1 SM002 harboring NNTRI 181C mutant infected in human MT4 cells assessed as inhibition of viral replication relative to HIV-1 3B; format: functional; how it was run: as §1
# [21] = system: Human immunodeficiency virus 1; assay: Antiviral activity against HIV-1 3B infected in human TZM-bl cells after 24 hrs by luciferase reporter assay; details: Human immunodeficiency virus 1, 3B
# [22] = system: Human immunodeficiency virus 1; assay: Antiviral activity against HIV-1 subtype H V022828 harboring NNRTI K101Q and V179I mutant infected in human MT4 cells assessed as inhibition of viral replication relative to HIV-1 3B; format: functional; how it was run: as §1
# [23] = system: Human immunodeficiency virus 1; assay: Antiviral activity against HIV-1 Bal infected in human TZM-bl cells after 24 hrs by luciferase reporter assay; details: Human immunodeficiency virus 1, Bal
# [24] = system: Human immunodeficiency virus 1; assay: Antiviral activity against HIV-1 subtype CRF01_AE V029525 infected in human MT4 cells assessed as inhibition of viral replication relative to HIV-1 3B; format: functional; how it was run: as §2
# [25] = system: Human immunodeficiency virus 1; assay: Antiviral activity against HIV-1 subtype CRF02_AG V022830 infected in human MT4 cells assessed as inhibition of viral replication relative to HIV-1 3B; format: functional; how it was run: as §1
# [26] = system: Human immunodeficiency virus 1; assay: Antiviral activity against HIV-1 Bal infected in 2 hrs 10000 nM compound pretreated human ectocervical explant tissue assessed as prolonged inhibition of viral infection post compound removal measured after 6 days post compound removal; format: functional; how it was run: as §3
# [27] = system: Human immunodeficiency virus 1; assay: Antiviral activity against HIV-1 subtype B V022807 infected in human MT4 cells assessed as inhibition of viral replication relative to HIV-1 3B; format: functional; how it was run: as §2
compound,measurement,setting,value
Cc1cc(C)c(Nc2ccnc(Nc3ccc(C#N)cc3)n2)c(C)c1 [DAPIVIRINE],Ratio IC50,[1],47
same,Ratio IC50,[2],5
same,Ratio IC50,[3],3.5
same,Ratio IC50,[4],2.2
same,Ratio IC50,[5],3.1
same,Ratio IC50,[6],2
same,Ratio IC50,[7],150
same,inhibition (INH),[8],90%
same,Ratio IC50,[9],1.6
same,IC50,[10],1.46 nM
same,IC90,[10],10.2 nM
same,IC50,[11],6 nM
same,inhibition (INH),[12],90%
same,CC50 at 24 h,[13],20400 nM
same,CC50 at 24 h,[14],2150 nM
same,Activity,[15],Non-toxic
same,Ratio IC50,[16],0.8
same,CC50 at 24 h,[17],11000 nM
same,inhibition (INH),[18],90%
same,Ratio IC50,[19],1
same,Ratio IC50,[20],8
same,IC50,[21],1 nM
same,Ratio IC50,[22],1.5
same,IC50,[23],2.2 nM
same,Ratio IC50,[24],2.6
same,Ratio IC50,[25],1.6
same,inhibition (INH),[26],80%
same,Ratio IC50,[27],1.1
